ChEMBL document CHEMBL1139361, “Comparative positron-emission tomography (PET) imaging and phototherapeutic potential of 124I- labeled methyl- 3-(1'-iodobenzyloxyethyl)pyropheophorbide-a vs the corresponding glucose and galactose conjugates” (J Med Chem, 2009)
Activity calls are given as the source filed them. No cut-off for these calls is given here.

Experiments:
[1] = Biodistribution in tumor of iv dosed C3H/HeJ mouse bearing mouse RIF cells after 24 hrs; format: ADME, organism-based, Neoplasm; settings: read-out: Drug uptake
In short: (§1)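 ¹²⁴I-labeled photosensitizer formulated in saline with 10% ethanol, 15–200 μCi via tail vein into C3H mice bearing RIF tumors (3×10^5 cells sc in axilla, 4–5 mm) or BALB/c mice bearing Colon-26 tumors. 3–4 mice per time point killed at 24, 48, 72, 96 h. Tumor and organs weighed and gamma-counted; uptake given as %ID/g, mean of group.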

[2] = Ratio of drug level in tumor to liver of iv dosed C3H/HeJ mouse bearing mouse RIF cells after 24 hrs; format: ADME, organism-based; settings: in vivo
In short: (§2)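 RIF-bearing C3H mice given ¹²⁴I-labeled photosensitizer (15–200 μCi, tail vein, in saline with 10% ethanol). 3–4 mice killed at each time point, tumor and liver weighed and gamma-counted. Uptake expressed as %ID/g, and tumor to liver ratio taken from the %ID/g values.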

[3] = Ratio of drug level in tumor to liver of iv dosed C3H/HeJ mouse bearing mouse RIF cells after 48 hrs; format: ADME, organism-based; settings: in vivo; in short: as §2
[4] = Biodistribution in tumor of iv dosed C3H/HeJ mouse bearing mouse RIF cells after 48 hrs; format: ADME, organism-based, Neoplasm; settings: read-out: Drug uptake; in short: as §1
[5] = Biodistribution in tumor of iv dosed C3H/HeJ mouse bearing mouse RIF cells after 72 hrs; format: ADME, organism-based, Neoplasm; settings: read-out: Drug uptake; in short: as §1
[6] = Biodistribution in tumor of iv dosed C3H/HeJ mouse bearing mouse RIF cells after 96 hrs; format: ADME, organism-based, Neoplasm; settings: read-out: Drug uptake; in short: as §1
[7] = Biodistribution in tumor of iv dosed BALB/c mouse bearing mouse Colon-26 cells after 24 hrs; format: ADME, organism-based, Neoplasm; settings: read-out: Drug uptake; in short: as §1
[8] = Biodistribution in tumor of iv dosed BALB/c mouse bearing mouse Colon-26 cells after 48 hrs; format: ADME, organism-based, Neoplasm; settings: read-out: Drug uptake; in short: as §1
[9] = Biodistribution in tumor of iv dosed BALB/c mouse bearing mouse Colon-26 cells after 72 hrs; format: ADME, organism-based, Neoplasm; settings: read-out: Drug uptake; in short: as §1
[10] = Biodistribution in tumor of iv dosed BALB/c mouse bearing mouse Colon-26 cells after 96 hrs; format: ADME, organism-based, Neoplasm; settings: read-out: Drug uptake; in short: as §1
[11] = system: RIF; experiment: Antitumor activity against mouse RIF cells xenografted in C3H/HeJ mouse at 0.50 umol/kg, iv irradiated for 30 mins measured after 24 hrs by photodynamic therapy; format: functional, organism-based; settings: tested as the 124I-labelled form
In short: (§3)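 Female C3H/HeJ mice given 2×10^5 RIF cells intradermally on flank; tumors grown to 4–5 mm diameter. Hair removed, photosensitizer injected iv (0.5, 1.0, 1.5 μmol/kg; five mice/group). At 24 h, unanesthetized restrained mice irradiated over 1 cm² with dye laser, 665 nm, 75 mW/cm², 135 J/cm² (30 min). Daily observation for weight loss, scabbing, regrowth and deaths; sacrifice at 400 mm^3; tumor-free status followed to day 60.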

[12] = system: RIF; experiment: Antitumor activity against mouse RIF cells xenografted in C3H/HeJ mouse assessed as increase in photosensitizing ability at 1.5 umol/kg, iv irradiated for 30 mins measured after 60 days photodynamic therapy; format: functional, organism-based; settings: tested as the 124I-labelled form; in short: as §3
[13] = system: Mus musculus; experiment: Toxicity in C3H/HeJ mouse xenografted with mouse RIF cells at 1 umol/kg, iv irradiated for 30 mins measured after 24 hrs photodynamic therapy; format: organism-based; settings: in vivo; in short: as §3
[14] = system: Mus musculus; experiment: Toxicity in C3H/HeJ mouse xenografted with mouse RIF cells at 1.5 umol/kg, iv irradiated for 30 mins measured after 24 hrs photodynamic therapy; format: organism-based; settings: in vivo; in short: as §3
[15] = Biodistribution in tumor of iv dosed BALB/c mouse bearing mouse Colon-26 cells assessed as relative uptake value after 48 hrs by PET imaging; format: ADME, organism-based, Neoplasm; settings: in vivo
[16] = Biodistribution in tumor of iv dosed C3H/HeJ mouse bearing mouse RIF cells assessed as relative uptake value after 3 days by PET imaging; format: ADME, organism-based, Neoplasm; settings: in vivo, 72 h

## CCC1=C(C)c2cc3[nH]c(cc4nc(c5c6[nH]c(cc1n2)c(C)c6C(=O)C5)[C@@H](CCC(=O)OC)[C@@H]4C)c(C)c3C(C)OCc1cccc([124I])c1 (stereo partly specified)
[1]
  tissue uptake at 24 h: 4.1 %ID/g
[2]
  Ratio: 0.32
[3]
  Ratio: 0.56
[4]
  tissue uptake at 48 h: 2.1 %ID/g
[5]
  tissue uptake at 72 h: 0.8 %ID/g
[6]
  tissue uptake at 96 h: 0.6 %ID/g
[7]
  tissue uptake at 24 h: 4.6 %ID/g
[8]
  tissue uptake at 48 h: 4.4 %ID/g
[9]
  tissue uptake at 72 h: 2.5 %ID/g
[10]
  tissue uptake at 96 h: 2 %ID/g

## CCC1=C(C)c2cc3[nH]c(cc4nc(c5c6[nH]c(cc1n2)c(C)c6C(=O)C5)[C@@H](CCC(=O)OC)[C@@H]4C)c(C)c3C(C)OCc1cccc(I)c1 (stereo partly specified)
[11]
  Activity: inactive
[12]
  Activity: Active

## CCC1=C(C)c2cc3[nH]c(cc4nc(c5c6[nH]c(cc1n2)c(C)c6C(=O)C5)[C@@H](CCC(=O)N[C@@H]1[C@@H](O)[C@H](O)[C@@H](CO)O[C@H]1O)[C@@H]4C)c(C)c3C(C)OCc1cccc([124I])c1 (stereo partly specified)
[2]
  Ratio: 0.08
[3]
  Ratio: 0.13

## CCC1=C(C)c2cc3[nH]c(cc4nc(c5c6[nH]c(cc1n2)c(C)c6C(=O)C5)[C@@H](CCC(=O)N[C@@H]1O[C@H](CO)[C@H](O)[C@H](O)[C@H]1O)[C@@H]4C)c(C)c3C(C)OCc1cccc([124I])c1 (stereo partly specified)
[2]
  Ratio: 0.05
[3]
  Ratio: 0.06
[13]
  Activity: Toxic
[14]
  Activity: Toxic

## CCC1=C(C)c2cc3[nH]c(cc4nc(c5c6[nH]c(cc1n2)c(C)c6C(=O)C5)[C@@H](CCC(=O)N[C@@H]1O[C@H](CO)[C@H](O)[C@H](O)[C@H]1O)[C@@H]4C)c(C)c3C(C)OCc1cccc(I)c1 (stereo partly specified)
[11]
  Activity: inactive

## OC[C@H]1O[C@@H](O)[C@H]([18F])[C@@H](O)[C@@H]1O [FLUDEOXYGLUCOSE-F18]
[15]
  Activity: 4
[16]
  Activity: 0.035
